ChEMBL document CHEMBL1134694, “Discovery of macrocyclic hydroxamic acids containing biphenylmethyl derivatives at P1', a series of selective TNF-alpha converting enzyme inhibitors with potent cellular activity in the inhibition of TNF-alpha release” (J Med Chem, 2001)

Experiments:
[1] = target: Matrix metalloproteinase-14 (Homo sapiens, UniProt P50281); assay: Inhibition of matrix metalloprotease-14
[2] = target: Matrix metalloproteinase-16 (Homo sapiens, UniProt P51512); assay: Inhibition of matrix metalloprotease-16
[3] = target: Neutrophil collagenase (Homo sapiens, UniProt P22894); assay: Inhibition of matrix metalloprotease-8
[4] = target: Macrophage metalloelastase (Homo sapiens, UniProt P39900); assay: Inhibition of matrix metalloprotease-12
[5] = species: Homo sapiens; assay: Binding affinity against human serum protein; format: functional
Outline: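 Binding to human serum proteins, reported as the mean percentage of compound bound across three determinations.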

[6] = target: Stromelysin-1 (Homo sapiens, UniProt P08254); assay: Inhibition of matrix metalloprotease-3
[7] = species: Homo sapiens; assay: Inhibition of TNF-alpha release in LPS-stimulated human whole blood assay(WBA); format: functional, organism-based
Outline: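 Human whole blood stimulated with LPS; inhibition of TNF-alpha release measured in blood from three separate donors.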

[8] = target: Disintegrin and metalloproteinase domain-containing protein 17 (Sus scrofa, UniProt O77636)
[9] = target: Matrix metalloproteinase-9 (Homo sapiens, UniProt P14780); assay: Inhibition of human matrix metalloprotease-9
[10] = target: T1, Interstitial collagenase (Homo sapiens, UniProt P03956); assay: Inhibition of matrix metalloprotease-1
T1 sequence (P03956 whole entry): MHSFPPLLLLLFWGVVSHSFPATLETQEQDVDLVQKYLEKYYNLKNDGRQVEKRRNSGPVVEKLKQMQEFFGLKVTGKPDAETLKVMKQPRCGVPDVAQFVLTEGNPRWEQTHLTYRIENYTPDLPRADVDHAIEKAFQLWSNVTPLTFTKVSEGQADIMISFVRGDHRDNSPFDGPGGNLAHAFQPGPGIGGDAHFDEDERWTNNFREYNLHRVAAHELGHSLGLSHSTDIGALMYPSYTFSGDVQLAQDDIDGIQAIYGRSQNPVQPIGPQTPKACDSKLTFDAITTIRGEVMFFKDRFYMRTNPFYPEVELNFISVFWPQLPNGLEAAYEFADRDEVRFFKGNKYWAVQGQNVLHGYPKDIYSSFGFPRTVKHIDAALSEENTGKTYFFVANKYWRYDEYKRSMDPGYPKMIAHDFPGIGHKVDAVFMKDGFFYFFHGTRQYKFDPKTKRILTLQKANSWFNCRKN

[11] = target: Matrix metalloproteinase-15 (Homo sapiens, UniProt P51511); assay: Inhibition of matrix metalloprotease-15
[12] = target: T2, Matrilysin (Homo sapiens, UniProt P09237); assay: Inhibition of matrix metalloprotease-7
T2 sequence (P09237 whole entry): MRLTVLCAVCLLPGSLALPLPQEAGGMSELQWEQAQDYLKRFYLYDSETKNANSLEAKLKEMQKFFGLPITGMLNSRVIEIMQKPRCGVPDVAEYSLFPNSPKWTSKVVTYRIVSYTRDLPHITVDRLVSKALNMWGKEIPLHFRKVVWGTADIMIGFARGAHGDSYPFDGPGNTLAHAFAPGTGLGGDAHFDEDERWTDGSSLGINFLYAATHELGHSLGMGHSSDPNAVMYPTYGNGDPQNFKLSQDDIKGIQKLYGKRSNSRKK

[13] = target: 72 kDa type IV collagenase (Homo sapiens, UniProt P08253)
[14] = target: Stromelysin-2 (Homo sapiens, UniProt P09238); assay: Inhibition of matrix metalloprotease-10
[15] = target: Collagenase 3 (Homo sapiens, UniProt P45452); assay: Inhibition of matrix metalloprotease-13
[16] = target: T1, Interstitial collagenase; assay: Inhibition of human matrix metalloprotease-1

Chain of Matrix metalloproteinase-15 (P51511 whole entry): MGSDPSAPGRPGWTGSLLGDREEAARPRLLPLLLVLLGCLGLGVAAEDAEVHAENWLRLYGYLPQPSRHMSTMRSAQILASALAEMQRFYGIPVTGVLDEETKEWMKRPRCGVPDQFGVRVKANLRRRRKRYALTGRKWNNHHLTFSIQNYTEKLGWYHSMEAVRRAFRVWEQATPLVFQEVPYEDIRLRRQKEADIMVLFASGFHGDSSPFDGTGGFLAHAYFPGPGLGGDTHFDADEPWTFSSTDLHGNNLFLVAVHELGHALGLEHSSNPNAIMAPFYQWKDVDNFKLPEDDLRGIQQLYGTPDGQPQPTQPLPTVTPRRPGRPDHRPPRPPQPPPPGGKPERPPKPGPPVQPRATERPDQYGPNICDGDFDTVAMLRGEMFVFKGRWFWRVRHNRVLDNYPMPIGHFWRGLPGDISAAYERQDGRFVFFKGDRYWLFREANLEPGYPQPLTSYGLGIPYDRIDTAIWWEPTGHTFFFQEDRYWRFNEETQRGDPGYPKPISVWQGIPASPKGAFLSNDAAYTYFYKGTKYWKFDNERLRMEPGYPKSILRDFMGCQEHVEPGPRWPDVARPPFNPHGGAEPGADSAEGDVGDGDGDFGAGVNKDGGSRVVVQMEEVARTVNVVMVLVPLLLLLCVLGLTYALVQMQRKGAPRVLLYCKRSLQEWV
Chain of Matrix metalloproteinase-9 (P14780 whole entry): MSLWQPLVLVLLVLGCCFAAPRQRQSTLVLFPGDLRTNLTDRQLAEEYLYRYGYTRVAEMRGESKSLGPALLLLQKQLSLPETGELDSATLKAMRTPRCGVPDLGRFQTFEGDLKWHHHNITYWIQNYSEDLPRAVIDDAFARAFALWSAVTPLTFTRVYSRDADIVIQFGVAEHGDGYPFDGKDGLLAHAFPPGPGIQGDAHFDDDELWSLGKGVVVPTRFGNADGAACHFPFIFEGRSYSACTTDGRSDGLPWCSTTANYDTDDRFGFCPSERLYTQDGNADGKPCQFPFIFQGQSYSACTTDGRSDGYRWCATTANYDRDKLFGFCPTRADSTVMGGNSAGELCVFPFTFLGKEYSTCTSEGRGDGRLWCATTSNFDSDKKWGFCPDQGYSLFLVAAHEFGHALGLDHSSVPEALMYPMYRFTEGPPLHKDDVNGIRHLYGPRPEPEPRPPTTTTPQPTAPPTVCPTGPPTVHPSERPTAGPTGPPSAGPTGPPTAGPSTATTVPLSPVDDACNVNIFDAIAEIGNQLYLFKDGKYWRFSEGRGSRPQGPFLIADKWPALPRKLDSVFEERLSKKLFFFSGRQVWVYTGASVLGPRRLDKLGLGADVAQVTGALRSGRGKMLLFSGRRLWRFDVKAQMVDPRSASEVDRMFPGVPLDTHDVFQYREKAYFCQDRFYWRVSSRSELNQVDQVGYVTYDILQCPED
Chain of Matrix metalloproteinase-16 (P51512 whole entry): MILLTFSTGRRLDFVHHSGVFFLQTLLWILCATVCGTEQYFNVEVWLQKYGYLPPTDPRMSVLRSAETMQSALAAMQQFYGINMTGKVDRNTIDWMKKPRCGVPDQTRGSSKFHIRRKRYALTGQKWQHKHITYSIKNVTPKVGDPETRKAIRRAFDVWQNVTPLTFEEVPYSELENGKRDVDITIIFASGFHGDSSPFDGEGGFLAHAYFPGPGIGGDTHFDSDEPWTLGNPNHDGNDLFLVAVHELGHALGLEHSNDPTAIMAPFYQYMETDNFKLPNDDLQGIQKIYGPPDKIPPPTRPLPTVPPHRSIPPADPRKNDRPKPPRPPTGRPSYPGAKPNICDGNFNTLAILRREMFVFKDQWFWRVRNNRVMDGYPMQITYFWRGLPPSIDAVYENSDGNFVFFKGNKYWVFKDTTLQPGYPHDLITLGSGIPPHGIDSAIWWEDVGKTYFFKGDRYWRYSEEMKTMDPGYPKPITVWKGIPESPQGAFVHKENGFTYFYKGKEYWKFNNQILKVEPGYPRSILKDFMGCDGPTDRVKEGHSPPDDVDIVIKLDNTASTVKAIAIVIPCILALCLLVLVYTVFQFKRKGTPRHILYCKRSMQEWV
Chain of Stromelysin-1 (P08254 whole entry): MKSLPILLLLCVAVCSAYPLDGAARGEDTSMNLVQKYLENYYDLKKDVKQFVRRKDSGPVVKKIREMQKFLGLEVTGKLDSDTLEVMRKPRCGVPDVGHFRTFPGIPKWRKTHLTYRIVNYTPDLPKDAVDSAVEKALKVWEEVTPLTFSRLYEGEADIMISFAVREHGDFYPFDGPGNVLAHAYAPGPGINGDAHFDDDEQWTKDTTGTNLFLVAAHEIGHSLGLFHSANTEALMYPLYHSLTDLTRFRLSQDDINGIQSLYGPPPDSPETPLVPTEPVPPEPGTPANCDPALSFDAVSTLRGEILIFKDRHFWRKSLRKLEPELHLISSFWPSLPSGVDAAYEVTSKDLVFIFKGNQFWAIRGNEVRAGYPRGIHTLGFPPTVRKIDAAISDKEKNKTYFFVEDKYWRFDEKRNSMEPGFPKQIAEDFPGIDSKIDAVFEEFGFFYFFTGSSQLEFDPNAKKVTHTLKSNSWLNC
Chain of Stromelysin-2 (P09238 whole entry): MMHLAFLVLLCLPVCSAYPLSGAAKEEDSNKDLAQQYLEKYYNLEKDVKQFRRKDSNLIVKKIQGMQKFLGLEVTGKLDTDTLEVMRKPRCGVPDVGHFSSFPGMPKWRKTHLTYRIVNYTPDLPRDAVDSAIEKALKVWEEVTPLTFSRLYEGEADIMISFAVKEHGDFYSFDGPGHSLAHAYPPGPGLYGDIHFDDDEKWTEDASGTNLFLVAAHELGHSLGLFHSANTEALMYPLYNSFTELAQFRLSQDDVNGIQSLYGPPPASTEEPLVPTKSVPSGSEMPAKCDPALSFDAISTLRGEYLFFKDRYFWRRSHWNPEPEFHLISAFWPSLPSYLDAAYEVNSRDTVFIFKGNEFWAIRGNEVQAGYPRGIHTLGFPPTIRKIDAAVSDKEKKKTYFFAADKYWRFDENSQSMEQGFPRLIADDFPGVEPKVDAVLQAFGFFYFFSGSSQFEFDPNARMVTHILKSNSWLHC
Chain of Macrophage metalloelastase (P39900 whole entry): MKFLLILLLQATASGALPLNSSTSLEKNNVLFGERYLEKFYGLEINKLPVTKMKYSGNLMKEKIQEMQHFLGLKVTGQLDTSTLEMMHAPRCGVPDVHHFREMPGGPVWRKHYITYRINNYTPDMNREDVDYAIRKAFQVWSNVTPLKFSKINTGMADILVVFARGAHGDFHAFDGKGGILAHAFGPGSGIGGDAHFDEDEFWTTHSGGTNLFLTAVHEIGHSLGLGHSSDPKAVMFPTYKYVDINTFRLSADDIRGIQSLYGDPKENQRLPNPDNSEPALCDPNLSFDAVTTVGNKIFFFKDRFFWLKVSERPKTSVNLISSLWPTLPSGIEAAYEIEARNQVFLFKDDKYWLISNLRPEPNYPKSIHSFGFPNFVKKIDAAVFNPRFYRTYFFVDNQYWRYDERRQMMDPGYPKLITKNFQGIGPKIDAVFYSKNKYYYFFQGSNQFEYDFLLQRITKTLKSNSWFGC
Chain of 72 kDa type IV collagenase (P08253 whole entry): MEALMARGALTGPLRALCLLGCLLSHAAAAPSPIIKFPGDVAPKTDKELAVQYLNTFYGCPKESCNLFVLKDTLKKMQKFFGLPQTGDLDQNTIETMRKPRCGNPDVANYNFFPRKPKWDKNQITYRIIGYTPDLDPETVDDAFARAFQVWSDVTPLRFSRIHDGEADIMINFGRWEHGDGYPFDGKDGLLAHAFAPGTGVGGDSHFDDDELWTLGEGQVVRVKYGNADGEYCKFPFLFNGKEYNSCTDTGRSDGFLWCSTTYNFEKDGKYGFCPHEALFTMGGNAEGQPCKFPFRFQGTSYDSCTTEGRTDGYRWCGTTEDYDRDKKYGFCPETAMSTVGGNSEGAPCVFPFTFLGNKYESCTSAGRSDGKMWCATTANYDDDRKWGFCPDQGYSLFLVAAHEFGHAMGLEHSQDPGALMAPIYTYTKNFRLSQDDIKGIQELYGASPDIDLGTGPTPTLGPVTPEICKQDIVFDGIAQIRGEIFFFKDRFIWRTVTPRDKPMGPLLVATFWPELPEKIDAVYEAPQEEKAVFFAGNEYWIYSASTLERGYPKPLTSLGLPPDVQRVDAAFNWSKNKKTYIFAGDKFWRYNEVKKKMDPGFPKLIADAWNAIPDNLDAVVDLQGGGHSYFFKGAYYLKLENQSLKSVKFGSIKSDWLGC
Chain of Neutrophil collagenase (P22894 whole entry): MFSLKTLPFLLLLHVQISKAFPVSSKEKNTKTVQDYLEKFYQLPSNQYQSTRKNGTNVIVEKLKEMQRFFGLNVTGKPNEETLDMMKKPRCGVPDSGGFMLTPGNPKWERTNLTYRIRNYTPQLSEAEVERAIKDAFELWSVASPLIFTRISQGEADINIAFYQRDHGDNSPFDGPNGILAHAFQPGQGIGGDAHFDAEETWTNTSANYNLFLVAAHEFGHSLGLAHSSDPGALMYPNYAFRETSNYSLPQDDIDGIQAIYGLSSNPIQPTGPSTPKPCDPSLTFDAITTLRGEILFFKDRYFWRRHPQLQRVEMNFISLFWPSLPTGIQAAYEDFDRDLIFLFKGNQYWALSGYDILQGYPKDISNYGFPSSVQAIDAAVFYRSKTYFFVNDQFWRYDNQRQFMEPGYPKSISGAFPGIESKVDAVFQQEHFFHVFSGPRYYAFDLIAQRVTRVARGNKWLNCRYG

| SMILES | Ki [1] [nM] | Ki [2] [nM] | Ki [3] [nM] | Ki [4] [nM] | Bound [5] [%] | Ki [6] [nM] | IC50 [7] [nM] | Ki [8] [nM] | Ki [9] [nM] | Ki [10] [nM] | Ki [11] [nM] | Ki [12] [nM] | Ki [13] [nM] | Ki [14] [nM] | Ki [15] [nM] | Ki [16] [nM] |
| --- | --- | --- | --- | --- | --- | --- | --- | --- | --- | --- | --- | --- | --- | --- | --- | --- |
| O=C1NCCCC[C@@H](C(=O)NCC(=O)N2CCOCC2)NC(=O)[C@H](Cc2ccc(-c3cc(Cl)cc(Cl)c3)cc2)[C@@H](C(=O)NO)CCCO1 | – | – | – | – | 83 | – | 227 | 2.8 | 183 | > 2000 | – | – | 50 | – | – | – |
| CS(=O)(=O)c1ccccc1-c1ccc(C[C@H]2C(=O)N[C@H](C(=O)NCC(=O)N3CCOCC3)CCCCNC(=O)OCCC[C@@H]2C(=O)NO)cc1 | – | – | – | – | 5 | – | 410 | 6.5 | > 2000 | > 2000 | – | – | > 2000 | – | – | – |
| CNC(=O)CNC(=O)[C@@H]1CCCCNC(=O)OCCC[C@H](C(=O)NO)[C@@H](Cc2ccc(-c3ccccc3C(F)(F)F)cc2)C(=O)N1 | – | – | – | – | 33 | – | 380 | 3.8 | 1170 | > 2000 | – | – | 450 | – | – | – |
| O=C1NCCCC[C@@H](C(=O)NCC(=O)N2CCOCC2)NC(=O)[C@H](Cc2ccc(-c3c(F)cccc3F)cc2)[C@@H](C(=O)NO)CCCO1 | – | – | – | – | 25 | – | 3700 | 6.3 | 21 | – | – | – | 0.64 | – | – | > 2000 |
| CC(C)C[C@H]1C(=O)N[C@H](C(=O)NCC(=O)N2CCOCC2)CCCCNC(=O)OCCC[C@@H]1C(=O)NO | – | – | – | – | 1 | – | – | – | – | – | – | – | – | – | – | – |
| O=C1NCCCC[C@@H](C(=O)NCC(=O)N2CCNCC2)NC(=O)[C@H](Cc2ccc(-c3cc(C(F)(F)F)cc(C(F)(F)F)c3)cc2)[C@@H](C(=O)NO)CCCO1 | > 2000 | > 2000 | 272 | 35 | 71 | > 2000 | 180 | 4.6 | > 2000 | > 2000 | > 2000 | > 2000 | > 2000 | > 2000 | > 2000 | – |

The next lines start with the values.

| Ki [1] [nM] | Ki [2] [nM] | Ki [3] [nM] | Ki [4] [nM] | Bound [5] [%] | Ki [6] [nM] | IC50 [7] [nM] | Ki [8] [nM] | Ki [9] [nM] | Ki [10] [nM] | Ki [11] [nM] | Ki [12] [nM] | Ki [13] [nM] | Ki [14] [nM] | Ki [15] [nM] | Ki [16] [nM] | SMILES |
| --- | --- | --- | --- | --- | --- | --- | --- | --- | --- | --- | --- | --- | --- | --- | --- | --- |
| > 2000 | > 2000 | 672 | 390 | 36 | 582 | 60 | 1.7 | 1790 | > 2000 | > 2000 | 177 | 700 | > 2000 | 50 | – | O=C1NCCCC[C@@H](C(=O)NCC(=O)N2CCNCC2)NC(=O)[C@H](Cc2ccc(-c3ccccc3C(F)(F)F)cc2)[C@@H](C(=O)NO)CCCO1 |
| – | – | – | – | 29 | – | 120 | 3.7 | 91 | > 2000 | – | – | 11 | – | – | – | O=C1NCCCC[C@@H](C(=O)NCC(=O)N2CCNCC2)NC(=O)[C@H](Cc2ccc(-c3cccc(C(F)(F)F)c3)cc2)[C@@H](C(=O)NO)CCCO1 |
| > 2000 | > 2000 | 126 | > 2000 | 55 | > 2000 | 70 | 2.8 | > 2000 | > 2000 | > 2000 | 834 | > 2000 | > 2000 | 653 | – | O=C1NCCCC[C@@H](C(=O)NCC(=O)N2CCOCC2)NC(=O)[C@H](Cc2ccc(-c3ccccc3C(F)(F)F)cc2)[C@@H](C(=O)NO)CCCO1 |
| > 2000 | > 2000 | 428 | > 2000 | – | > 2000 | 180 | 1.5 | > 2000 | > 2000 | > 2000 | 1340 | 1870 | > 2000 | 442 | – | NC(=O)CNC(=O)[C@@H]1CCCCNC(=O)OCCC[C@H](C(=O)NO)[C@@H](Cc2ccc(-c3ccccc3C(F)(F)F)cc2)C(=O)N1 |
